Source: ChEMBL document CHEMBL1153588, “DNA sequence selectivity of hairpin polyamide turn units” (Bioorg Med Chem Lett, 2009)

Tests used:
Format in all cases: nucleic-acid assay
[1] = system: Nucleic Acid; assay: Binding affinity to 5'-ATGGTTC-3' in Escherichia coli pCDMF6 by DNase1 foot-printing titration method
Method in brief: (§1)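 The plasmid target was built by ligating an annealed synthetic oligonucleotide pair carrying the tandem match sites. A primer was 5'-end-labelled with ³²P, and binding was measured by DNase I footprinting titrations.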

[2] = system: Nucleic Acid; assay: Binding affinity to 5'-ATGGTA-3' in Escherichia coli pCDMF6 by DNase1 foot-printing titration method; method in brief: as §1
[3] = system: Nucleic Acid; assay: Binding affinity to 5'-ATGGTG-3' in Escherichia coli pCDMF6 by DNase1 foot-printing titration method; method in brief: as §1
[4] = system: Nucleic Acid; assay: Binding affinity to 5'-ATGGTT-3' in Escherichia coli pCDMF6 by DNase1 foot-printing titration method; method in brief: as §1
[5] = system: Nucleic Acid; assay: Binding affinity to 11mer DNA duplex 5'-CTATGGTAGAC-3' assessed as change in melting temperature by spectroscopic analysis
Method in brief: (§2)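 Duplex melting temperatures were measured on a spectrophotometer with a thermo-controlled cell holder in 10 mM sodium cacodylate buffer.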

[6] = system: Nucleic Acid; assay: Binding affinity to 11mer DNA duplex 5'-CTCTGTTACCA-3' assessed as change in melting temperature by spectroscopic analysis; method in brief: as §2
[7] = system: Nucleic Acid; assay: Binding affinity to 11mer DNA duplex 5'-CTATGTTACCA-3' assessed as change in melting temperature by spectroscopic analysis; method in brief: as §2
[8] = system: Nucleic Acid; assay: Binding affinity to 11mer DNA duplex 5'-CTCTGGCACAC-3' assessed as change in melting temperature by spectroscopic analysis; method in brief: as §2

| SMILES | Ka [1] | Ka [2] | Ka [3] | Ka [4] | ΔTm [5] | further results |
| --- | --- | --- | --- | --- | --- | --- |
| CN(C)CCCNC(=O)CCNC(=O)c1cc(NC(=O)c2cc(NC(=O)c3cc(NC(=O)CCCNC(=O)c4cc(NC(=O)c5nc(NC(=O)c6nccn6C)cn5C)cn4C)cn3C)cn2C)cn1C | < 1 ×10⁷ /M | 2 ×10⁸ /M | < 1 ×10⁷ /M | 2.1 ×10⁸ /M | 9.2 °C |  |
| CC(=O)N[C@@H](CNC(=O)c1cc(NC(=O)c2nc(NC(=O)c3nccn3C)cn2C)cn1C)CC(=O)Nc1cc(C(=O)Nc2cc(C(=O)Nc3cc(C(=O)NCCC(=O)NCCCN(C)C)n(C)c3)n(C)c2)n(C)c1 | 8.9 ×10⁷ /M | 5.2 ×10⁹ /M | < 1 ×10⁷ /M | 2 ×10⁹ /M | 12.2 °C |  |
| CN(C)CCCNC(=O)CCNC(=O)c1cc(NC(=O)c2cc(NC(=O)c3cc(NC(=O)C[C@H](N)CNC(=O)c4cc(NC(=O)c5cc(NC(=O)c6nccn6C)cn5C)cn4C)cn3C)cn2C)cn1C |  |  |  |  |  | ΔTm [6]: 11.6 °C; ΔTm [7]: 17 °C |
| CN(C)CCCNC(=O)CCNC(=O)c1cc(NC(=O)c2cc(NC(=O)c3nc(NC(=O)[C@H](N)CCNC(=O)c4cc(NC(=O)c5nc(NC(=O)c6nccn6C)cn5C)cn4C)cn3C)cn2C)cn1C |  |  |  |  |  | ΔTm [8]: 8.3 °C |
| CN(C)CCCNC(=O)CCNC(=O)c1cc(NC(=O)c2cc(NC(=O)c3cc(NC(=O)C[C@H](N)CNC(=O)c4cc(NC(=O)c5nc(NC(=O)c6nccn6C)cn5C)cn4C)cn3C)cn2C)cn1C | 6 ×10⁷ /M | 1.3 ×10⁹ /M | < 1 ×10⁷ /M | 1.1 ×10⁹ /M | 14.7 °C |  |
| CN(C)CCCNC(=O)CCNC(=O)c1cc(NC(=O)c2cc(NC(=O)c3nc(NC(=O)C[C@@H](N)CNC(=O)c4cc(NC(=O)c5nc(NC(=O)c6nccn6C)cn5C)cn4C)cn3C)cn2C)cn1C |  |  |  |  |  | ΔTm [8]: 6.7 °C |
| CN(C)CCCNC(=O)CCNC(=O)c1cc(NC(=O)c2cc(NC(=O)c3cc(NC(=O)[C@@H](O)CCNC(=O)c4cc(NC(=O)c5nc(NC(=O)c6nccn6C)cn5C)cn4C)cn3C)cn2C)cn1C |  |  |  |  | 5.8 °C |  |
| CN(C)CCCNC(=O)CCNC(=O)c1cc(NC(=O)c2cc(NC(=O)c3cc(NC(=O)[C@H](F)CCNC(=O)c4cc(NC(=O)c5nc(NC(=O)c6nccn6C)cn5C)cn4C)cn3C)cn2C)cn1C |  |  |  |  | 8.3 °C |  |
| CN(C)CCCNC(=O)CCNC(=O)c1cc(NC(=O)c2cc(NC(=O)c3cc(NC(=O)[C@H](O)CCNC(=O)c4cc(NC(=O)c5nc(NC(=O)c6nccn6C)cn5C)cn4C)cn3C)cn2C)cn1C |  |  |  |  | 10 °C |  |
| CN(C)CCCNC(=O)CCNC(=O)c1cc(NC(=O)c2cc(NC(=O)c3cc(NC(=O)[C@@H](F)CCNC(=O)c4cc(NC(=O)c5nc(NC(=O)c6nccn6C)cn5C)cn4C)cn3C)cn2C)cn1C |  |  |  |  | 7.9 °C |  |
| CN(C)CCCNC(=O)CCNC(=O)c1cc(NC(=O)c2cc(NC(=O)c3cc(NC(=O)C[C@@H](N)CNC(=O)c4cc(NC(=O)c5cc(NC(=O)c6nccn6C)cn5C)cn4C)cn3C)cn2C)cn1C |  |  |  |  |  | ΔTm [6]: 13 °C; ΔTm [7]: 18 °C |
| CN(C)CCCNC(=O)CCNC(=O)c1cc(NC(=O)c2cc(NC(=O)c3cc(NC(=O)C[C@@H](N)CNC(=O)c4cc(NC(=O)c5nc(NC(=O)c6nccn6C)cn5C)cn4C)cn3C)cn2C)cn1C | 5 ×10⁷ /M | 1.8 ×10⁹ /M | < 1 ×10⁷ /M | 3.3 ×10⁹ /M | 14.9 °C |  |
| CN(C)CCCNC(=O)CCNC(=O)c1cc(NC(=O)c2cc(NC(=O)c3cc(NC(=O)[C@H](N)CCNC(=O)c4cc(NC(=O)c5cc(NC(=O)c6nccn6C)cn5C)cn4C)cn3C)cn2C)cn1C |  |  |  |  |  | ΔTm [6]: 10.9 °C; ΔTm [7]: 15.9 °C |
| CN(C)CCCNC(=O)CCNC(=O)c1cc(NC(=O)c2cc(NC(=O)c3nc(NC(=O)C[C@H](N)CNC(=O)c4cc(NC(=O)c5nc(NC(=O)c6nccn6C)cn5C)cn4C)cn3C)cn2C)cn1C |  |  |  |  |  | ΔTm [8]: 6 °C |
| CN(C)CCCNC(=O)CCNC(=O)c1cc(NC(=O)c2cc(NC(=O)c3cc(NC(=O)[C@H](N)CCNC(=O)c4cc(NC(=O)c5nc(NC(=O)c6nccn6C)cn5C)cn4C)cn3C)cn2C)cn1C | 3.9 ×10⁷ /M | 1.7 ×10⁹ /M | < 1 ×10⁷ /M | 1.6 ×10⁹ /M | 14.7 °C |  |
| CC(=O)N[C@H](CCNC(=O)c1cc(NC(=O)c2nc(NC(=O)c3nccn3C)cn2C)cn1C)C(=O)Nc1cc(C(=O)Nc2cc(C(=O)Nc3cc(C(=O)NCCC(=O)NCCCN(C)C)n(C)c3)n(C)c2)n(C)c1 | < 1 ×10⁷ /M | 2.1 ×10⁸ /M | < 1 ×10⁷ /M | 3.2 ×10⁸ /M | 10.1 °C |  |
